# Laboratory results reported in ChEMBL document CHEMBL1240414, “Synthesis and anticonvulsant activity of new 6-methyl-1-substituted-4,6-diazaspiro[2.4]heptane-5,7-diones” (Eur J Med Chem, 2010).
# Activity calls are given as the source filed them.
# How the values were obtained:
# [1] = test system: Mus musculus; assay: Anticonvulsant activity in Kunming mouse assessed as protection against maximal electroshock-induced seizures at 30 mg/kg, ip after 0.5 hrs; format: functional, organism-based; parameters: dose 30 mg/kg
# [2] = test system: Mus musculus; assay: Anticonvulsant activity in Kunming mouse assessed as protection against subcutaneous pentylenetetrazole-induced seizures at 30 mg/kg, ip after 0.5 hrs; format: functional, organism-based; parameters: dose 30 mg/kg
# How it was run: (§1)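 Male Kunming mice (20 ± 2.0 g) received the compound ip as a suspension in 0.5% methylcellulose at 30, 100 or 300 mg/kg, one to four mice per dose. Pentylenetetrazole in 0.9% saline was given sc at 0.5 h and 4.0 h after dosing. Protection meant no threshold seizure (one clonic spasm episode of at least 5 s). Scored as protected/tested.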
# [3] = test system: Mus musculus; assay: Anticonvulsant activity in Kunming mouse assessed as protection against subcutaneous pentylenetetrazole-induced seizures at 100 mg/kg, ip after 0.5 hrs; format: functional, organism-based; parameters: dose 100 mg/kg; how it was run: as §1
# [4] = test system: Mus musculus; assay: Anticonvulsant activity in Kunming mouse assessed as protection against subcutaneous pentylenetetrazole-induced seizures at 300 mg/kg, ip after 0.5 hrs; format: functional, organism-based; parameters: dose 300 mg/kg; how it was run: as §1
# [5] = test system: Mus musculus; assay: Anticonvulsant activity in Kunming mouse assessed as protection against subcutaneous pentylenetetrazole-induced seizures at 30 mg/kg, ip after 4 hrs; format: functional, organism-based; parameters: dose 30 mg/kg; how it was run: as §1
# [6] = test system: Mus musculus; assay: Anticonvulsant activity in Kunming mouse assessed as protection against subcutaneous pentylenetetrazole-induced seizures at 100 mg/kg, ip after 4 hrs; format: functional, organism-based; parameters: dose 100 mg/kg; how it was run: as §1
# [7] = test system: Mus musculus; assay: Anticonvulsant activity in Kunming mouse assessed as protection against subcutaneous pentylenetetrazole-induced seizures at 300 mg/kg, ip after 4 hrs; format: functional, organism-based; parameters: dose 300 mg/kg; how it was run: as §1
# [8] = test system: Mus musculus; assay: Neurotoxicity in Kunming mouse assessed as minimum motor impairment at 30 mg/kg, ip after 0.5 hrs by rotarod test; format: toxicity, organism-based; parameters: dose 30 mg/kg, route intraperitoneal; conditions: in vivo
# How it was run: (§2)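 Rotorod neurotoxicity in male Kunming mice (20 ± 2.0 g) given ip doses of 30, 100 or 300 mg/kg as a suspension in 0.5% methylcellulose, one to four mice per dose. Motor impairment was examined at 0.5 h and 4.0 h after injection. Reported as number of animals showing toxicity/number tested.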
# [9] = test system: Mus musculus; assay: Neurotoxicity in Kunming mouse assessed as minimum motor impairment at 100 mg/kg, ip after 0.5 hrs by rotarod test; format: toxicity, organism-based; parameters: dose 100 mg/kg, route intraperitoneal; conditions: in vivo; how it was run: as §2
# [10] = test system: Mus musculus; assay: Neurotoxicity in Kunming mouse assessed as minimum motor impairment at 300 mg/kg, ip after 0.5 hrs by rotarod test; format: toxicity, organism-based; parameters: dose 300 mg/kg, route intraperitoneal; conditions: in vivo; how it was run: as §2
# [11] = test system: Mus musculus; assay: Neurotoxicity in Kunming mouse assessed as minimum motor impairment at 30 mg/kg, ip after 4 hrs by rotarod test; format: toxicity, organism-based; parameters: dose 30 mg/kg, route intraperitoneal; conditions: in vivo; how it was run: as §2
# [12] = test system: Mus musculus; assay: Neurotoxicity in Kunming mouse assessed as minimum motor impairment at 100 mg/kg, ip after 4 hrs by rotarod test; format: toxicity, organism-based; parameters: dose 100 mg/kg, route intraperitoneal; conditions: in vivo; how it was run: as §2
# [13] = test system: Rattus norvegicus; assay: Anticonvulsant activity in Kunming rat assessed as protection against maximal electroshock-induced seizures at 30 mg/kg, po after 0.25 hrs; format: functional
# How it was run: (§3)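 Male Kunming rats (250 ± 5.0 g) were dosed orally at 30 mg/kg, four rats per compound. Seizures were induced by a 150-mA corneal current for 0.2 s at 0.25, 0.5, 1, 2 and 4 h after dosing. Readout was the number of rats out of four protected against hindlimb tonic extension.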
# [14] = test system: Rattus norvegicus; assay: Anticonvulsant activity in Kunming rat assessed as protection against maximal electroshock-induced seizures at 30 mg/kg, po after 0.5 hrs; format: functional; how it was run: as §3
# [15] = test system: Rattus norvegicus; assay: Anticonvulsant activity in Kunming rat assessed as protection against maximal electroshock-induced seizures at 30 mg/kg, po after 1 hr; format: functional; how it was run: as §3
# [16] = test system: Rattus norvegicus; assay: Anticonvulsant activity in Kunming rat assessed as protection against maximal electroshock-induced seizures at 30 mg/kg, po after 2 hrs; format: functional; how it was run: as §3
# [17] = test system: Rattus norvegicus; assay: Anticonvulsant activity in Kunming rat assessed as protection against maximal electroshock-induced seizures at 30 mg/kg, po after 4 hrs; format: functional; how it was run: as §3
# [18] = test system: Rattus norvegicus; assay: Neurotoxicity in Kunming rat assessed as minimum motor impairment at 30 mg/kg, po after 0.25 hrs by rotarod test; format: toxicity, organism-based; parameters: dose 30 mg/kg, route oral; conditions: in vivo
# How it was run: (§4)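 Rotorod neurotoxicity in male Kunming rats (250 ± 5.0 g) given 30 mg/kg po, four rats per compound. Motor impairment was assessed at 0.25, 0.5, 1, 2 and 4 h after oral administration.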
# [19] = test system: Rattus norvegicus; assay: Neurotoxicity in Kunming rat assessed as minimum motor impairment at 30 mg/kg, po after 0.5 hrs by rotarod test; format: functional, organism-based; parameters: dose 30 mg/kg; how it was run: as §4
# [20] = test system: Rattus norvegicus; assay: Neurotoxicity in Kunming rat assessed as minimum motor impairment at 30 mg/kg, po after 1 hr by rotarod test; format: functional, organism-based; parameters: dose 30 mg/kg; how it was run: as §4
# [21] = test system: Rattus norvegicus; assay: Neurotoxicity in Kunming rat assessed as minimum motor impairment at 30 mg/kg, po after 2 hrs by rotarod test; format: functional, organism-based; parameters: dose 30 mg/kg; how it was run: as §4
# [22] = test system: Rattus norvegicus; assay: Neurotoxicity in Kunming rat assessed as minimum motor impairment at 30 mg/kg, po after 4 hrs by rotarod test; format: functional, organism-based; parameters: dose 30 mg/kg; how it was run: as §4
# [23] = test system: Mus musculus; assay: Anticonvulsant activity in ip dosed Kunming mouse assessed as protection against subcutaneous pentylenetetrazole-induced seizures; format: functional
# How it was run: (§5)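 Quantitative phase-II study in groups of 10 male Kunming mice. A range of ip doses in 0.5% carboxymethyl cellulose-0.9% saline (0.1 ml) was given until at least three points fell within 10–90% seizure protection (MES or scPTZ) or minimal neurotoxicity. Rotorod toxicity was read 30 min after dosing.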
# [24] = test system: Mus musculus; assay: Anticonvulsant activity in ip dosed Kunming mouse assessed as time peak effect; format: functional
# [25] = test system: Mus musculus; assay: Anticonvulsant activity in Kunming mouse assessed as protection against maximal electroshock-induced seizures at 100 mg/kg, ip after 4 hrs; format: functional, organism-based; parameters: dose 100 mg/kg
# [26] = test system: Mus musculus; assay: Anticonvulsant activity in Kunming mouse assessed as protection against maximal electroshock-induced seizures at 300 mg/kg, ip after 4 hrs; format: functional, organism-based; parameters: dose 300 mg/kg
# [27] = test system: Mus musculus; assay: Neurotoxicity in Kunming mouse assessed as minimum motor impairment at 300 mg/kg, ip after 4 hrs by rotarod test; format: toxicity, organism-based; parameters: dose 300 mg/kg, route intraperitoneal; conditions: in vivo; how it was run: as §2
# [28] = test system: Rattus norvegicus; assay: Anticonvulsant activity in Kunming rat assessed as protection against subcutaneous pentylenetetrazole-induced seizures at 30 mg/kg, po after 1 hr; format: functional
# [29] = test system: Mus musculus; assay: Anticonvulsant activity in ip dosed Kunming mouse assessed as protection against maximal electroshock-induced seizures; format: functional; how it was run: as §5
# [30] = Neurotoxicity in ip dosed Kunming mouse assessed as minimum motor impairment by rotarod test; format: toxicity, organism-based; conditions: in vivo; how it was run: as §5
# [31] = test system: Mus musculus; assay: Protective index, ratio of TD50 for neurotoxicity in ip dosed Kunming mouse to ED50 for Kunming mouse by MES test; format: functional
# [32] = test system: Mus musculus; assay: Protective index, ratio of TD50 for neurotoxicity in ip dosed Kunming mouse to ED50 for Kunming mouse by sPTZ test; format: functional
# [33] = test system: Mus musculus; assay: Anticonvulsant activity in Kunming mouse assessed as protection against maximal electroshock-induced seizures at 100 mg/kg, ip after 0.5 hrs; format: functional, organism-based; parameters: dose 100 mg/kg
# [34] = test system: Mus musculus; assay: Anticonvulsant activity in Kunming mouse assessed as protection against maximal electroshock-induced seizures at 30 mg/kg, ip after 4 hrs; format: functional, organism-based; parameters: dose 30 mg/kg
# [35] = test system: Rattus norvegicus; assay: Anticonvulsant activity in Kunming rat assessed as protection against subcutaneous pentylenetetrazole-induced seizures at 30 mg/kg, po after 0.5 hrs; format: functional
SMILES,Activity [1],Activity [2],Activity [5],Activity [8],Activity [9],Activity [10],Activity [11],Activity [12],Activity [13],Activity [14],Activity [15],Activity [16],Activity [17],Activity [18],Activity [19],Activity [20],Activity [21],Activity [22],Activity [26],Activity [27],also measured
CN1C(=O)NC2(CC2c2ccccc2)C1=O (stereo unspecified),Active,inactive,inactive,Non-toxic,Non-toxic,Toxic,Non-toxic,Non-toxic,inactive,25%,inactive,inactive,inactive,Non-toxic,Not toxic,Not toxic,Not toxic,Not toxic,–,–,Activity [3]: inactive; Activity [4]: inactive; Activity [6]: inactive; Activity [7]: inactive
O=C1NC(=O)C(c2ccccc2)(c2ccccc2)N1 [PHENYTOIN],–,–,–,–,–,–,–,–,–,Active,–,–,–,–,–,–,–,–,–,–,ED50 [23]: > 300 mg/kg; Time [24]: 2 h
CN1C(=O)NC2(CC2c2ccc(S(C)(=O)=O)cc2)C1=O (stereo unspecified),Active,Active,inactive,Non-toxic,Non-toxic,–,Non-toxic,Non-toxic,inactive,50%,50%,75%,75%,Non-toxic,Not toxic,Not toxic,Not toxic,Not toxic,Active,Non-toxic,Activity [25]: Active; Activity [3]: Active; Activity [4]: Active; Activity [28]: 25%; ED50 [29]: 12.5 mg/kg; ED50 [23]: 427 mg/kg; TD50 [30]: 310 mg/kg; PI [31]: 24.8; PI [32]: 0.73; Time [24]: 0.5 h
COc1cccc(C2CC23NC(=O)N(C)C3=O)c1OC (stereo unspecified),Active,inactive,inactive,Non-toxic,Non-toxic,Toxic,Non-toxic,Non-toxic,–,–,–,–,–,Non-toxic,Not toxic,Not toxic,Not toxic,Not toxic,Active,Non-toxic,Activity [33]: Active; Activity [34]: inactive; Activity [6]: inactive; Activity [35]: 25%; Activity [28]: inactive
CCCCC1CC12NC(=O)N(C)C2=O (stereo unspecified),Active,Active,inactive,Non-toxic,Non-toxic,Non-toxic,Non-toxic,Non-toxic,25%,inactive,50%,inactive,inactive,Non-toxic,Not toxic,Not toxic,Not toxic,Not toxic,–,Non-toxic,Activity [6]: inactive
COc1ccc(C2CC23NC(=O)N(C)C3=O)c(OC)c1OC (stereo unspecified),inactive,inactive,inactive,Non-toxic,Non-toxic,Non-toxic,Non-toxic,Non-toxic,–,–,–,–,–,Non-toxic,Not toxic,Not toxic,Not toxic,Not toxic,Active,Non-toxic,Activity [34]: inactive; Activity [25]: inactive; Activity [28]: inactive
CN1C(=O)NC2(CC2c2ccc(F)cc2)C1=O (stereo unspecified),Active,Active,inactive,Non-toxic,Non-toxic,Non-toxic,Non-toxic,Non-toxic,inactive,25%,inactive,25%,inactive,Non-toxic,Not toxic,Not toxic,Not toxic,Not toxic,Active,Non-toxic,Activity [25]: Active; Activity [3]: Active; Activity [4]: Active; Activity [28]: 25%
